Active and inactive are the calls of the source. No cut-off for these calls is given here.
Key:
[1] = biological target: T1, Protein cereblon/Histone-lysine N-methyltransferase EZH2 (Homo sapiens) (UniProt Q15910+Q96SW2); test: PROTAC activity at CRBN E3 ligase/EZH2 in PRC2 complex in human WSUDLCL2 cells assessed as reduction in H3K27me3 level at 1 uM incubated for 48 hrs by Western blot analysis; assay type: cell-based
Outline: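 WSU-DLCL-2 cells treated 48 h (1 μM for the single-concentration screen), lysed; SDS-PAGE, nitrocellulose transfer, 5% milk block, primary antibody 4 °C overnight, chemiluminescence. Bands quantified by densitometry, normalized to GAPDH, expressed relative to DMSO-treated cells; mean ± SD of three independent experiments, t-test.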

[2] = biological target: Histone-lysine N-methyltransferase EZH2 (Homo sapiens, UniProt Q15910); assay type: cell-based, Sf9
[3] = biological target: T1, Protein cereblon/Histone-lysine N-methyltransferase EZH2 (Homo sapiens); test: PROTAC activity at CRBN E3 ligase/EZH2 in PRC2 complex in human WSUDLCL2 cells assessed as reduction in RbAp48 level at 2.5 uM measured after 48 hrs by Western blot analysis; assay type: cell-based
Outline: (§1)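 WSU-DLCL-2 cells exposed 48 h to PROTAC or control analogues at 2.5 μM, with thalidomide and EPZ6438 at 10 μM; PRC2 subunit levels then read by western blot.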

[4] = biological target: T1, Protein cereblon/Histone-lysine N-methyltransferase EZH2 (Homo sapiens); test: PROTAC activity at CRBN E3 ligase/EZH2 in PRC2 complex in human WSUDLCL2 cells assessed as reduction in SUZ12 level at 2.5 uM measured after 48 hrs by Western blot analysis; assay type: cell-based; outline: as §1
[5] = biological target: T1, Protein cereblon/Histone-lysine N-methyltransferase EZH2 (Homo sapiens); test: PROTAC activity at CRBN E3 ligase/EZH2 in PRC2 complex in human WSUDLCL2 cells assessed as reduction in EZH2 level at 2.5 uM measured after 48 hrs by Western blot analysis; assay type: cell-based; outline: as §1
[6] = tested on: A549; test: Antiproliferative activity against EZH2-knockdown human A549 cells assessed as inhibition of cell growth at 10 uM treated for 9 days by optical microscopic analysis; assay type: functional, cell-based; settings: time 9.0 day
Outline: (§2)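 Cells seeded at 5 × 10³ per well, grown 24 h, then exposed to compound at 10 μM for 9 days with medium refreshed. Cells were photographed and counted on days 1, 3, 5, 7 and 9. For lines 1-2, EZH2-targeting or control shRNA was induced in the cells. Mean SD of three independent experiments; t-test against control.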

[7] = tested on: NCI-H1299; test: Antiproliferative activity against EZH2-knockdown human NCI-H1299 cells assessed as inhibition of cell growth at 10 uM treated for 9 days by optical microscopic analysis; assay type: functional, cell-based; settings: time 9.0 day; outline: as §2
[8] = biological target: T1, Protein cereblon/Histone-lysine N-methyltransferase EZH2 (Homo sapiens); test: PROTAC activity at CRBN E3 ligase/EZH2 in PRC2 complex in human WSUDLCL2 cells assessed as reduction in EED level at 2.5 uM measured after 48 hrs by Western blot analysis; assay type: cell-based; outline: as §1

Sequence of Histone-lysine N-methyltransferase EZH2 (Q15910 whole entry): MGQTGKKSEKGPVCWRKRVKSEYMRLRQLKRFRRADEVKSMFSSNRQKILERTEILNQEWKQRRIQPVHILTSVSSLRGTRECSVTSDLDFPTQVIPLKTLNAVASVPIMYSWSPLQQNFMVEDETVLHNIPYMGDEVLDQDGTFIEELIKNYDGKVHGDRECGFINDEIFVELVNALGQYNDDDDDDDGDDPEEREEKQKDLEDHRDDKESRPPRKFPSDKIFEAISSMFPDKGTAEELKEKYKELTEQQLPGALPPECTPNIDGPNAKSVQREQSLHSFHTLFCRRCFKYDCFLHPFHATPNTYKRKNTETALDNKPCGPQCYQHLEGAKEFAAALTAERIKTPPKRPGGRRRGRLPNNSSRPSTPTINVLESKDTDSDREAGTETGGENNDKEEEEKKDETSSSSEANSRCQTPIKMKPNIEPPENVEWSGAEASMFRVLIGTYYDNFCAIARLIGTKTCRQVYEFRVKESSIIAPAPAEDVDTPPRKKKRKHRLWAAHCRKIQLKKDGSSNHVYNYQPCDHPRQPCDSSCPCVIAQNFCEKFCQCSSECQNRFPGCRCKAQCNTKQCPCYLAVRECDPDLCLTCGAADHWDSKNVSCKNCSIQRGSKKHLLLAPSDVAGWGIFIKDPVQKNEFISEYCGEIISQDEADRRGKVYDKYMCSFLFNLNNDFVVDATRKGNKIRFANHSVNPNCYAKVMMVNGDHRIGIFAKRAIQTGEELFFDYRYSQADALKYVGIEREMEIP
T1 sequence (Q15910 whole entry, looked up): as the sequence (Q15910 whole entry) above
T1 sequence (Q96SW2 whole entry, looked up): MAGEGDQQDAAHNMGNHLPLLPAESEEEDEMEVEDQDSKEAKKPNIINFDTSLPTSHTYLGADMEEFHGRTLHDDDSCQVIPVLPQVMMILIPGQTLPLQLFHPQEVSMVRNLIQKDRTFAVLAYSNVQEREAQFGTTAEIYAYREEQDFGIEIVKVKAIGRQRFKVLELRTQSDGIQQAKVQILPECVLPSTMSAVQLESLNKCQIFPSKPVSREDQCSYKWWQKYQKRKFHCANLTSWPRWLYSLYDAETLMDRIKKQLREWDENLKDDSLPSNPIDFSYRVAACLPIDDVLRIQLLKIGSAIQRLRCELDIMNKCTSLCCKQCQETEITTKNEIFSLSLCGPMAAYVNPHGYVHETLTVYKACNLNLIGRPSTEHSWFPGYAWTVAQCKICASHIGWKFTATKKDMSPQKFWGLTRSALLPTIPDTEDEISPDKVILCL

Activity [1] | IC50 [2] | SMILES | further results
Active | 7.3 nM | CC[C@H](C)n1cc(C)c2c(C(=O)NCc3c(C)cc(C)[nH]c3=O)cc(-c3ccc(N4CCN(CCCCCCCCOc5cccc6c5C(=O)N(C5CCC(=O)NC5=O)C6=O)CC4)nc3)cc21 (some centres undefined) | 
 | 3.9 nM | CCN(c1cc(-c2ccc(CN3CCN(CCCCCCOc4cccc5c4C(=O)N(C4CCC(=O)NC4=O)C5=O)CC3)cc2)cc(C(=O)NCc2c(C)cc(C)[nH]c2=O)c1C)C1CCOCC1 (centres undefined) | 
 | 53 nM | CCN(c1cc(-c2ccc(CN3CCN(CCCCCCCCCCCCOc4cccc5c4C(=O)N(C4CCC(=O)NC4=O)C5=O)CC3)cc2)cc(C(=O)NCc2c(C)cc(C)[nH]c2=O)c1C)C1CCOCC1 (centres undefined) | 

More lines, now with the values behind:

SMILES | Activity [1] | IC50 [2] | further results
CCN(c1cc(-c2ccc(CN3CCN(CCCCCCCCCCOc4cccc5c4C(=O)N(C4CCC(=O)NC4=O)C5=O)CC3)cc2)cc(C(=O)NCc2c(C)cc(C)[nH]c2=O)c1C)C1CCOCC1 (centres undefined) | Active | 17 nM | 
CCN(c1cc(-c2ccc(CN3CCN(CCCCCCCOc4cccc5c4C(=O)N(C4CCC(=O)N(C)C4=O)C5=O)CC3)cc2)cc(C(=O)NCc2c(C)cc(C)[nH]c2=O)c1C)C1CCOCC1 (centres undefined) |  | 1.93 nM | Activity [3]: inactive; Activity [4]: inactive; Activity [5]: inactive; Activity [6]: inactive; Activity [7]: inactive; Activity [8]: inactive
CC[C@H](C)n1cc(C)c2c(C(=O)NCc3c(C)cc(C)[nH]c3=O)cc(-c3ccc(N4CCN(CCCCCOc5cccc6c5C(=O)N(C5CCC(=O)NC5=O)C6=O)CC4)nc3)cc21 (some centres undefined) |  | 5.8 nM | 
CC[C@H](C)n1cc(C)c2c(C(=O)NCc3c(C)cc(C)[nH]c3=O)cc(-c3ccc(N4CCN(CCCCCCOc5cccc6c5C(=O)N(C5CCC(=O)NC5=O)C6=O)CC4)nc3)cc21 (some centres undefined) |  | 4 nM | 
CC[C@H](C)n1cc(C)c2c(C(=O)NCc3c(C)cc(C)[nH]c3=O)cc(-c3ccc(N4CCN(CCCCCCCCCOc5cccc6c5C(=O)N(C5CCC(=O)NC5=O)C6=O)CC4)nc3)cc21 (some centres undefined) | Active | 16 nM | 
CC[C@H](C)n1cc(C)c2c(C(=O)NCc3c(C)cc(C)[nH]c3=O)cc(-c3ccc(N4CCN(CCCCCCCCCCOc5cccc6c5C(=O)N(C5CCC(=O)NC5=O)C6=O)CC4)nc3)cc21 (some centres undefined) | Active | 144 nM | 

Source: ChEMBL document CHEMBL5038571, “Design and Synthesis of EZH2-Based PROTACs to Degrade the PRC2 Complex for Targeting the Noncatalytic Activity of EZH2” (J Med Chem, 2021)
